Reference: ChEMBL document CHEMBL4024747, “Design, Synthesis, and Biological Activities of Vibsanin B Derivatives: A New Class of HSP90 C-Terminal Inhibitors” (J Med Chem, 2017)
Activity calls are given as the source filed them. The calls are words filed in the database; no cut-off is given here.

Legend:
BT-474 [1] = test: Cell cycle arrest in human BT474 cells assessed as accumulation at S phase at 5 uM after 16 hrs by propidium iodide-staining based FACS analysis (reference value: 8.52%); assay type: functional
[2] = target: T1, Heat shock protein HSP90 (Homo sapiens) (UniProt P07900+P08238); test: Inhibition of HSP90 in human BT474 cells assessed as decrease in CDK4 protein expression at 1.25 to 5 uM after 24 hrs by Western blot analysis; assay type: cell-based
Summary of the method: (§1)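 BT474 cells lysed directly in 2× Laemmli buffer; proteins resolved on 12% acrylamide gel and transferred to PVDF. Blocked overnight at 4 °C in 5% skim milk, then probed 1 h at room temperature with antibodies to HER2, pAkt, CDK4, HSP90, HSP70 and HSP27. Chemiluminescent detection with β-actin as loading control; run in triplicate.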

[3] = target: T1, Heat shock protein HSP90 (Homo sapiens); test: Inhibition of HSP90 in human BT474 cells assessed as induction of HSP70 expression at 1.25 to 5 uM after 24 hrs by Western blot analysis; assay type: cell-based; summary of the method: as §1
AGS = test: Antiproliferative activity against human AGS cells assessed as reduction in cell viability after 48 hrs by MTT assay; assay type: functional, cell-based
[4] = Half life of compound in toluene at 110 degreeC by HPLC analysis; assay type: physicochemical
Summary of the method: (§2)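 Thermostability in toluene at 110 °C or 60 °C followed by HPLC; half-life estimated.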

[5] = target: T1, Heat shock protein HSP90 (Homo sapiens); test: Inhibition of HSP90 in human BT474 cells assessed as induction of HSP27 expression at 1.25 to 5 uM after 24 hrs by Western blot analysis; assay type: cell-based; summary of the method: as §1
MDA-MB-468 = test: Antiproliferative activity against human MDA-MB-468 cells assessed as reduction in cell viability after 48 hrs by MTT assay; assay type: functional, cell-based; details: MDA-MB-468, 48 h
HeLa = test: Antiproliferative activity against human HeLa cells assessed as reduction in cell viability after 48 hrs by MTT assay; assay type: functional, cell-based
BT-474 [6] = test: Cell cycle arrest in human BT474 cells assessed as accumulation at S phase at 2.5 uM after 16 hrs by propidium iodide-staining based FACS analysis (reference value: 8.52%); assay type: functional
HL-60 = test: Antiproliferative activity against human HL60 cells assessed as reduction in cell viability after 48 hrs by MTT assay; assay type: functional, cell-based; details: HL-60, 48 h
BT-474 [7] = test: Cell cycle arrest in human BT474 cells assessed as accumulation at G2/M phase at 5 uM after 16 hrs by propidium iodide-staining based FACS analysis (reference value: 15.79%); assay type: functional
BEAS-2B = test: Cytotoxicity against human BEAS2B cells assessed as reduction in cell viability after 48 hrs by MTT assay; assay type: cell-based
[8] = target: Heat shock protein HSP 90-alpha (Homo sapiens) (UniProt P07900); test: Inhibition of FITC-geldanamycin binding to human FLAG-tagged HSP90alpha N-terminal domain
SW480 = test: Antiproliferative activity against human SW480 cells assessed as reduction in cell viability after 48 hrs by MTT assay; assay type: functional, cell-based; details: SW480, 48 h
[9] = target: Luciferin 4-monooxygenase (Photinus pyralis) (UniProt P08659); test: Inhibition of firefly luciferase activity using luciferin substrate at 10 uM after 30 mins by luminescence assay
BT-474 [10] = test: Cell cycle arrest in human BT474 cells assessed as accumulation at G0/G1 phase at 2.5 uM after 16 hrs by propidium iodide-staining based FACS analysis (reference value: 74.88%); assay type: functional
BT-474 [11] = test: Antiproliferative activity against human BT474 cells assessed as reduction in cell viability after 48 hrs by MTT assay; assay type: functional, cell-based; details: BT-474, 48 h
SK-BR-3 = test: Antiproliferative activity against human SKBR3 cells assessed as reduction in cell viability after 48 hrs by MTT assay; assay type: functional, cell-based; details: SK-BR-3, 48 h
[12] = Half life of compound in toluene at 60 degreeC by HPLC analysis; assay type: physicochemical; summary of the method: as §2
[13] = target: T1, Heat shock protein HSP90 (Homo sapiens); test: Inhibition of HSP90 in human BT474 cells assessed as decrease in c-Raf protein expression at 1.25 to 5 uM after 24 hrs by Western blot analysis; assay type: cell-based
BT-474 [14] = test: Cell cycle arrest in human BT474 cells assessed as accumulation at subG1 phase at 2.5 uM after 16 hrs by propidium iodide-staining based FACS analysis (reference value: 0.81%); assay type: functional
BT-474 [15] = test: Cell cycle arrest in human BT474 cells assessed as accumulation at G2/M phase at 2.5 uM after 16 hrs by propidium iodide-staining based FACS analysis (reference value: 15.79%); assay type: functional
[16] = Stability of compound in DMSO at 4 degreeC after 4 weeks HPLC analysis; assay type: physicochemical; details: 672 h
[17] = target: Heat shock protein HSP 90-beta (Homo sapiens) (UniProt P08238); test: Inhibition of recombinant human Biotin-labeled N-terminal His/Avi-tagged HSP90beta C-terminal domain (527 to 724 residues) expressed in Escherichia coli interaction with GST-tagged Cyp40 at 1 to 100 uM after 30 mins by Alphascreen assay
Summary of the method: (§3)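 AlphaScreen assay: biotin-labelled HSP90β C-terminus (aa 527–724) mixed with GST-Cyp40 and compound (1–100 μM; novobiocin 500 μM) for 30 min at room temperature. Glutathione acceptor beads added for 30 min, then streptavidin donor beads for 10 min. Excitation at 680 nm, emission read at 520–620 nm; percent activity calculated against enzyme and background wells.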

MCF7 = test: Antiproliferative activity against human MCF7 cells assessed as reduction in cell viability after 48 hrs by MTT assay; assay type: functional, cell-based; details: MCF7, 48 h
BT-474 [18] = test: Cell cycle arrest in human BT474 cells assessed as accumulation at subG1 phase at 5 uM after 16 hrs by propidium iodide-staining based FACS analysis (reference value: 0.81%); assay type: functional
Danio rerio = species: Danio rerio; test: Toxicity in 3 days post fertilized zebrafish embryo assessed as changes in embryonic phenotypes at 4 to 16 uM after 12 hrs; details: in vivo
Huh-7 = test: Antiproliferative activity against human HuH7 cells assessed as reduction in cell viability after 48 hrs by MTT assay; assay type: functional, cell-based; details: Huh-7, 48 h
HepG2 = test: Antiproliferative activity against human HepG2 cells assessed as reduction in cell viability after 48 hrs by MTT assay; assay type: functional, cell-based; details: HepG2, 48 h
[19] = target: T1, Heat shock protein HSP90 (Homo sapiens); test: Inhibition of HSP90 in human BT474 cells assessed as decrease in p-Akt expression at 1.25 to 5 uM after 24 hrs by Western blot analysis; assay type: cell-based; summary of the method: as §1
Oryctolagus cuniculus = species: Oryctolagus cuniculus; test: Inhibition of HSP90 in rabbit reticulocyte lysate assessed as decrease in HSP90-dependant refolding of firefly luciferase at 10 uM after 30 mins by luciferase gene based assay
Summary of the method: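 Firefly luciferase heat-denatured at 41 °C for 10 min, then added with rabbit reticulocyte lysate to compounds at 10 μM. Renaturation at room temperature for 3 h; luciferin substrate added and luminescence read. Refolding expressed relative to DMSO; novobiocin at 500 μM as reference. Three independent experiments.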

[20] = target: Heat shock protein HSP 90-beta (Homo sapiens) (UniProt P08238); test: Inhibition of FITC-geldanamycin binding to human FLAG-tagged HSP90beta N-terminal domain
A549 = test: Antiproliferative activity against human A549 cells assessed as reduction in cell viability after 48 hrs by MTT assay; assay type: functional, cell-based; details: A549, 48 h
[21] = Drug metabolism in deionized water assessed as compound decomposition at 100 degreeC after 10 mins by HPLC analysis relative to control; assay type: physicochemical; details: read-out: Drug metabolism
Summary of the method: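 Thermostability determined by HPLC after heating in deionized water at 100 °C for 10 min; decomposition recorded in percent.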

[22] = target: T1, Heat shock protein HSP90 (Homo sapiens); test: Inhibition of HSP90 in human BT474 cells assessed as decrease in Her2 protein expression at 1.25 to 5 uM after 24 hrs by Western blot analysis; assay type: cell-based; summary of the method: as §1
SMMC-7721 = test: Antiproliferative activity against human SMMC7721 cells assessed as reduction in cell viability after 48 hrs by MTT assay; assay type: functional, cell-based; details: SMMC-7721, 48 h
[23] = target: Heat shock protein HSP 90-beta (Homo sapiens) (UniProt P08238); test: Inhibition of recombinant human Biotin-labeled N-terminal His/Avi-tagged HSP90beta C-terminal domain (527 to 724 residues) expressed in Escherichia coli interaction with GST-tagged Cyp40 at 100 uM after 30 mins by Alphascreen assay; summary of the method: as §3
[24] = Stability of compound in pH 7.4 PBS at 37 degreeC after 12 hrs by HPLC analysis; assay type: physicochemical; details: buffer, pH 7.4, 12 h
Summary of the method: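 Solution stability determined by HPLC after incubation in PBS pH 7.4 at 37 °C for 12 h.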

BT-474 [25] = test: Cell cycle arrest in human BT474 cells assessed as accumulation at G0/G1 phase at 5 uM after 16 hrs by propidium iodide-staining based FACS analysis (reference value: 74.88%); assay type: functional

Sequence of Heat shock protein HSP 90-beta (Homo sapiens) (P08238 whole entry, the tested form may be a part): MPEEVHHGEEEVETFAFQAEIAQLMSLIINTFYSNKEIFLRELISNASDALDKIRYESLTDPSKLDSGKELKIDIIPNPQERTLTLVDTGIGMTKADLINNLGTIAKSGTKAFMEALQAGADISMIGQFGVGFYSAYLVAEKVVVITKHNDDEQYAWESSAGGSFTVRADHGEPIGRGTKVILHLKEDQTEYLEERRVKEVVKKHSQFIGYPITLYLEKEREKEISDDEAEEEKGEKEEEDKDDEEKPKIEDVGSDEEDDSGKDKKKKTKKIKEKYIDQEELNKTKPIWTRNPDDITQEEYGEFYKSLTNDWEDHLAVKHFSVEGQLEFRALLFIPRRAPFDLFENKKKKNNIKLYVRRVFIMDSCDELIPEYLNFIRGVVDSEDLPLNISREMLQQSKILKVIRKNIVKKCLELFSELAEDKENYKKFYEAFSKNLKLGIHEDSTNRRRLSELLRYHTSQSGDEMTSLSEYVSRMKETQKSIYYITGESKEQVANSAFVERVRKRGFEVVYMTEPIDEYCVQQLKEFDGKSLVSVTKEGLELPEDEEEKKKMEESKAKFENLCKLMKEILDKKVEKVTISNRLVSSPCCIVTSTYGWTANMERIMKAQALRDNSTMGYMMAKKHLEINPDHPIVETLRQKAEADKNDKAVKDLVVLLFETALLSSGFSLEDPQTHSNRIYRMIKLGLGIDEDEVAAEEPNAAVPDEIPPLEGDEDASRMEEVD
Sequence of Luciferin 4-monooxygenase (Photinus pyralis) (P08659 whole entry): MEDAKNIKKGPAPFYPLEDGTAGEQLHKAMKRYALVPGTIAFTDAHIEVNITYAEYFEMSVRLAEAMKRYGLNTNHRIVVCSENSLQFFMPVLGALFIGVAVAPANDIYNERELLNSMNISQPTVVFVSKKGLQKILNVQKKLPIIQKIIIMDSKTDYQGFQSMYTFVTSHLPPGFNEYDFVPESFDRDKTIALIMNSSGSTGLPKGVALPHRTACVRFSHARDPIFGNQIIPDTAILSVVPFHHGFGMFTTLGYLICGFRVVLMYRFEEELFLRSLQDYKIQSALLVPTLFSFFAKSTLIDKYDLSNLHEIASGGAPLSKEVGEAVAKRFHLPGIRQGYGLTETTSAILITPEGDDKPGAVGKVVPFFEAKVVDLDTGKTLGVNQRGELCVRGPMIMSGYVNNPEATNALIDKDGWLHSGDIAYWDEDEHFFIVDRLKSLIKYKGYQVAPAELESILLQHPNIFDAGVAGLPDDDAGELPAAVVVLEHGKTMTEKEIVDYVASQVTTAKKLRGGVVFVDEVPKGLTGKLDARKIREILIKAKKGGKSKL

CC(C)=CCC[C@]1(C)/C=C/[C@@H](OC(=O)C=C(C)C)[C@](C)(O)/C=C/C(=O)/C(CN2CCN(C)CC2)=C\C1
Activity (BT-474 [1]): 8.33% | inhibition [2]: Active | inhibition [3]: Active | IC50 (AGS): 860 nM | half-life [4]: 5 min | inhibition [5]: Active | IC50 (MDA-MB-468): 760 nM | IC50 (HeLa): 590 nM | Activity (BT-474 [6]): 5.3% | IC50 (HL-60): 840 nM | Activity (BT-474 [7]): 25.6% | IC50 (BEAS-2B): 2840 nM | inhibition [8]: inactive | IC50 (SW480): 800 nM | inhibition [9]: inactive | Activity (BT-474 [10]): 73.18% | IC50 (BT-474 [11]): 2640 nM | IC50 (SK-BR-3): 1120 nM | half-life [12]: 20 min | inhibition [13]: Active | Activity (BT-474 [14]): 2.03% | Activity (BT-474 [15]): 19.49% | Stability [16]: Stable | inhibition [17]: Active | IC50 (MCF7): 550 nM | Activity (BT-474 [18]): 4.18% | Activity (Danio rerio): Non-Toxic | IC50 (Huh-7): 860 nM | IC50 (HepG2): 2260 nM | inhibition [19]: Active | inhibition (Oryctolagus cuniculus): Active | inhibition [20]: inactive | IC50 (A549): 940 nM | degraded at 10 min [21]: 2.3% | inhibition [22]: Active | IC50 (SMMC-7721): 2940 nM | inhibition [23]: Active | Stability [24]: Stable | Activity (BT-474 [25]): 61.89%
